This note sets out measurements from ChEMBL document CHEMBL1671686, “Carbapenem-resistant KPC-2-producing Escherichia coli in a Tel Aviv Medical Center, 2005 to 2008” (2010).

Structures are written as SMILES. ≈ marks a conversion by molar mass, not a printed value.

Holding throughout (assay type): functional
For experiment [1], the system named is Escherichia coli. The experiment in a line: Antimicrobial activity against Escherichia coli DH10B by vitek-2 method. The conditions noted are these: K-12 DH10B. Summed up:
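Plasmid-free recipient E. coli DH10B, used as the host for electroporation transformants, was tested for susceptibility on the automated Vitek-2 system.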

Experiment [2] deals with Escherichia coli. The experiment is described as follows: Antimicrobial activity against Escherichia coli isolate 339T expressing beta-lactamase KPC2 and PFGE cluster 5 isolated from peritoneal fluid of patient by vitek-2 method.
The subject of experiment [3] is Escherichia coli. The experiment in a line: Antimicrobial activity against Escherichia coli isolate 360T expressing beta-lactamase KPC2, OXA-9 and PFGE cluster 1 isolated from urine of patient by vitek-2 method.
For experiment [4], the system named is Escherichia coli. The experiment is described as follows: Antimicrobial activity against Escherichia coli isolate 360 expressing beta-lactamase KPC2, CTX-M-15, OXA-9, TEM and PFGE cluster 1 isolated from urine of patient by vitek-2 method. The conditions noted are these: isolate 360, Urine.
Experiment [5] deals with Escherichia coli. The experiment in a line: Antimicrobial activity against Escherichia coli isolate 547 expressing beta-lactamase KPC2, TEM and PFGE cluster 4 isolated from blood of patient by vitek-2 method.
The test system of experiment [6] is Escherichia coli. The experiment in a line: Antimicrobial activity against Escherichia coli isolate 1679T expressing beta-lactamase KPC2, TEM and PFGE cluster 6 isolated from peritoneal fluid of patient by vitek-2 method.
The test system of experiment [7] is Escherichia coli. The experiment in a line: Antimicrobial activity against Escherichia coli isolate 386 expressing beta-lactamase KPC2, CTX-M-15, OXA-9, TEM and PFGE cluster 1 isolated from wound of patient by vitek-2 method.
Experiment [8] deals with Escherichia coli. The experiment is described as follows: Antimicrobial activity against Escherichia coli isolate 157T expressing beta-lactamase KPC2 and PFGE cluster 3 isolated from urine of patient by vitek-2 method.
Experiment [9] relates to Escherichia coli. The experiment in a line: Antimicrobial activity against Escherichia coli isolate 543T expressing beta-lactamase KPC2 and PFGE cluster 4 isolated from synovial fluid of patient by vitek-2 method.
Experiment [10] concerns Escherichia coli. The experiment in a line: Antimicrobial activity against Escherichia coli isolate 157 expressing beta-lactamase KPC2, CTX-M-15, TEM and PFGE cluster 3 isolated from urine of patient by vitek-2 method. The conditions noted are these: isolate 157, Urine.
For experiment [11], the system named is Escherichia coli. The experiment is described as follows: Antimicrobial activity against Escherichia coli isolate 329T expressing beta-lactamase KPC2 and PFGE cluster 2 isolated from blood of patient by vitek-2 method.
Experiment [12] has as its system Escherichia coli. The experiment is described as follows: Antimicrobial activity against Escherichia coli isolate 329 expressing beta-lactamase KPC2, CTX-M-2, TEM and PFGE cluster 2 isolated from blood of patient by vitek-2 method.
In experiment [13] the test system is Escherichia coli. The experiment in a line: Antimicrobial activity against Escherichia coli isolate 544 expressing beta-lactamase KPC2, TEM and PFGE cluster 4 isolated from abscess of patient by vitek-2 method.
For experiment [14], the system named is Escherichia coli. The experiment in a line: Antimicrobial activity against Escherichia coli isolate 1679 expressing beta-lactamase KPC2, SHV-12, TEM and PFGE cluster 6 isolated from peritoneal fluid of patient by vitek-2 method.
For experiment [15], the system named is Escherichia coli. The experiment is described as follows: Antimicrobial activity against Escherichia coli isolate 540 expressing beta-lactamase KPC2, TEM and PFGE cluster 4 isolated from synovial fluid of patient by vitek-2 method.
Experiment [16] concerns Escherichia coli. The experiment is described as follows: Antimicrobial activity against Escherichia coli isolate 386T expressing beta-lactamase KPC2, OXA-9 and PFGE cluster 1 isolated from wound of patient by vitek-2 method.
For experiment [17], the system named is Escherichia coli. The experiment in a line: Antimicrobial activity against Escherichia coli isolate 543 expressing beta-lactamase KPC2, CTX-M-15, TEM and PFGE cluster 4 isolated from synovial fluid of patient by vitek-2 method.
The subject of experiment [18] is Escherichia coli. The experiment is described as follows: Antimicrobial activity against Escherichia coli isolate 547T expressing beta-lactamase KPC2 and PFGE cluster 4 isolated from blood of patient by vitek-2 method.
Experiment [19] deals with Escherichia coli. The experiment is described as follows: Antimicrobial activity against Escherichia coli isolate 339 expressing beta-lactamase KPC2, TEM and PFGE cluster 5 isolated from peritoneal fluid of patient by vitek-2 method.

Turning to `CO/N=C(\C(=O)N[C@@H]1C(=O)N2C(C(=O)[O-])=C(C[N+]3(C)CCCC3)CS[C@H]12)c1csc(N)n1`, in the experiment with Escherichia coli [1], it took 0.125 µg/mL (≈ 0.26 µM) to inhibit growth (MIC).
`NCC[C@H](O)C(=O)N[C@@H]1C[C@H](N)[C@@H](O[C@H]2O[C@H](CN)[C@@H](O)[C@H](O)[C@H]2O)[C@H](O)[C@H]1O[C@H]1O[C@H](CO)[C@@H](O)[C@H](N)[C@H]1O` [AMIKACIN]: the MIC in the experiment with Escherichia coli [1] is under 1 µg/mL; against Escherichia coli [2], under 2 µg/mL; against Escherichia coli [3] it was over 64 µg/mL; with Escherichia coli [4], 32 µg/mL (≈ 54.6 µM); in the experiment on Escherichia coli [5], 16 µg/mL (≈ 27.3 µM); in the experiment with Escherichia coli [6], 16 µg/mL (≈ 27.3 µM). In addition, the minimum inhibitory concentration (MIC) against Escherichia coli [7] is over 64 µg/mL; against Escherichia coli [8], under 2 µg/mL; against Escherichia coli [9], 16 µg/mL (≈ 27.3 µM); in the experiment with Escherichia coli [10], 8 µg/mL (≈ 13.7 µM); in the experiment with Escherichia coli [11], under 2 µg/mL; in the experiment with Escherichia coli [12] it was 32 µg/mL (≈ 54.6 µM). Also, the minimum inhibitory concentration (MIC) in the experiment with Escherichia coli [13] is 8 µg/mL (≈ 13.7 µM); against Escherichia coli [14], under 2 µg/mL; in the experiment on Escherichia coli [15], 16 µg/mL (≈ 27.3 µM); in the experiment on Escherichia coli [16] it was over 64 µg/mL; in the experiment with Escherichia coli [17] it was over 64 µg/mL; against Escherichia coli [18], 16 µg/mL (≈ 27.3 µM). The compound also gave an MIC with Escherichia coli [19] of 4 µg/mL (≈ 6.83 µM).
Compound `C[C@H]1[C@H](NC(=O)/C(=N\OC(C)(C)C(=O)O)c2csc(N)n2)C(=O)N1S(=O)(=O)O` [AZTREONAM] returned an MIC in the experiment on Escherichia coli [1] of under 1 µg/mL.
For the compound `CC(C)(O/N=C(\C(=O)N[C@@H]1C(=O)N2C(C(=O)[O-])=C(C[n+]3ccccc3)CS[C@H]12)c1csc(N)n1)C(=O)O` [CEFTAZIDIME], the MIC in the experiment with Escherichia coli [1] is under 0.25 µg/mL; with Escherichia coli [2] it was 16 µg/mL (≈ 29.3 µM); in the experiment on Escherichia coli [3] it was 16 µg/mL (≈ 29.3 µM); with Escherichia coli [4] it was over 64 µg/mL; in the experiment with Escherichia coli [5], 4 µg/mL (≈ 7.32 µM); in the experiment with Escherichia coli [6], over 64 µg/mL. Moreover, the MIC with Escherichia coli [7] was over 64 µg/mL; with Escherichia coli [8], 16 µg/mL (≈ 29.3 µM); in the experiment on Escherichia coli [9] it was 16 µg/mL (≈ 29.3 µM); against Escherichia coli [10], over 64 µg/mL; in the experiment with Escherichia coli [11] it was 16 µg/mL (≈ 29.3 µM); against Escherichia coli [12], over 64 µg/mL. Besides, the MIC against Escherichia coli [13] was 16 µg/mL (≈ 29.3 µM); against Escherichia coli [14], over 64 µg/mL; against Escherichia coli [15], 4 µg/mL (≈ 7.32 µM); in the experiment on Escherichia coli [16], 16 µg/mL (≈ 29.3 µM); in the experiment with Escherichia coli [17], 16 µg/mL (≈ 29.3 µM); against Escherichia coli [18], 16 µg/mL (≈ 29.3 µM). This compound returned an MIC with Escherichia coli [19] of 4 µg/mL (≈ 7.32 µM).
Turning to `CO/N=C(\C(=O)N[C@@H]1C(=O)N2C(C(=O)O)=C(CSc3nc(=O)c(O)nn3C)CS[C@H]12)c1csc(N)n1` [CEFTRIAXONE], the MIC in the experiment with Escherichia coli [1] was under 0.25 µg/mL; against Escherichia coli [2] it was 8 µg/mL (≈ 14.4 µM); against Escherichia coli [3], 8 µg/mL (≈ 14.4 µM); against Escherichia coli [4], over 64 µg/mL; with Escherichia coli [5], over 64 µg/mL; in the experiment on Escherichia coli [6], 8 µg/mL (≈ 14.4 µM). In addition, the MIC against Escherichia coli [7] is over 64 µg/mL; against Escherichia coli [8], over 64 µg/mL; in the experiment with Escherichia coli [9], 16 µg/mL (≈ 28.9 µM); against Escherichia coli [10], over 64 µg/mL; in the experiment with Escherichia coli [11], 16 µg/mL (≈ 28.9 µM); against Escherichia coli [12], over 64 µg/mL. Besides, the MIC is 32 µg/mL (≈ 57.7 µM) in the experiment with Escherichia coli [13]; 32 µg/mL (≈ 57.7 µM) in the experiment on Escherichia coli [14]; over 64 µg/mL in the experiment on Escherichia coli [15]; 8 µg/mL (≈ 14.4 µM) against Escherichia coli [16]; over 64 µg/mL against Escherichia coli [17]; 8 µg/mL (≈ 14.4 µM) against Escherichia coli [18]. Further, the MIC against Escherichia coli [19] was over 64 µg/mL.
For the compound `O=C(O)c1cn(C2CC2)c2cc(N3CCNCC3)c(F)cc2c1=O` [CIPROFLOXACIN], the MIC in the experiment on Escherichia coli [1] was under 0.25 µg/mL.
For `C[C@H]1COc2c(N3CCN(C)CC3)c(F)cc3c(=O)c(C(=O)O)cn1c23.C[C@H]1COc2c(N3CCN(C)CC3)c(F)cc3c(=O)c(C(=O)O)cn1c23.O` [LEVOFLOXACIN], the MIC against Escherichia coli [1] was under 0.25 µg/mL; against Escherichia coli [2], under 0.25 µg/mL; in the experiment with Escherichia coli [3], under 0.25 µg/mL; in the experiment with Escherichia coli [4], over 8 µg/mL; with Escherichia coli [5], over 8 µg/mL; against Escherichia coli [6] it was under 0.25 µg/mL. In addition, the MIC is over 8 µg/mL with Escherichia coli [7]; under 0.25 µg/mL with Escherichia coli [8]; under 0.25 µg/mL in the experiment on Escherichia coli [9]; over 8 µg/mL against Escherichia coli [10]; under 0.25 µg/mL in the experiment with Escherichia coli [11]; over 8 µg/mL with Escherichia coli [12]. In addition, the MIC against Escherichia coli [13] was over 8 µg/mL; with Escherichia coli [14], over 8 µg/mL; against Escherichia coli [15] it was over 8 µg/mL; against Escherichia coli [16], under 0.25 µg/mL; with Escherichia coli [17], over 8 µg/mL; in the experiment on Escherichia coli [18], under 0.25 µg/mL. Also, in the experiment with Escherichia coli [19], the minimum inhibitory concentration (MIC) was over 8 µg/mL.
